Results taken from ChEMBL document CHEMBL3112484, “Design, synthesis, and biological evaluation of a series of piperazine ureas as fatty acid amide hydrolase inhibitors” (Bioorg Med Chem, 2014).
≈ marks a conversion by molar mass, not a printed value.

What was measured:
[1] = target: T1, Fatty-acid amide hydrolase 1 (Homo sapiens, UniProt O00519); assay: Apparent inhibition of human FAAH expressed in CHOK1 cells using AMCAA as substrate after 30 mins by fluorescence assay; format: cell-based, CHO-K1
T1 sequence (O00519 whole entry): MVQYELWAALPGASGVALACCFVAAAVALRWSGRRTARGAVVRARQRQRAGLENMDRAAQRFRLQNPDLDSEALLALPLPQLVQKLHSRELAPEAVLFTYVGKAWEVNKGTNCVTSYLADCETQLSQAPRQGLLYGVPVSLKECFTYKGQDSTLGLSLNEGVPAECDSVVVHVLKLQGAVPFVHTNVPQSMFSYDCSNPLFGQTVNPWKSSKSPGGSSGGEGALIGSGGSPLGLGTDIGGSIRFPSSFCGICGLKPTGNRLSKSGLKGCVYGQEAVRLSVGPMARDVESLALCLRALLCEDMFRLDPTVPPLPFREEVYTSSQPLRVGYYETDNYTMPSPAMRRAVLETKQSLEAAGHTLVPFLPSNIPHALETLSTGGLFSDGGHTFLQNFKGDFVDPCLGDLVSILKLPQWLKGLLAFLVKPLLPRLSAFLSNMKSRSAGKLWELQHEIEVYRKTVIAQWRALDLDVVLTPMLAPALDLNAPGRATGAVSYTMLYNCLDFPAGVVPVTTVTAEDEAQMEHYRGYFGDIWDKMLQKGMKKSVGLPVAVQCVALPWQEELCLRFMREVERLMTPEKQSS
How it was run: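 Enzyme source: CHO-K1 cells stably expressing human FAAH cloned from a human brain library, grown in Ham's F-12 with 10% FBS and 800 µg/mL G418, then homogenized in 10 mM Tris, 1 mM EDTA, 10 mM MgCl2. Fraction (125–250 ng final) was incubated with AMCAA at 37 °C in Tris-HCl pH 9.0 buffer with BSA. Fluorescence read at ex 355/em 460 nm; solvent = 100%, zero-time count = 0%. IC50 from a 30 min reaction.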

[2] = target: T2, Fatty-acid amide hydrolase 1 (Rattus norvegicus, UniProt P97612); assay: Apparent inhibition of rat FAAH using AMCAA as substrate after 30 mins by fluorescence assay
T2 sequence (P97612 whole entry): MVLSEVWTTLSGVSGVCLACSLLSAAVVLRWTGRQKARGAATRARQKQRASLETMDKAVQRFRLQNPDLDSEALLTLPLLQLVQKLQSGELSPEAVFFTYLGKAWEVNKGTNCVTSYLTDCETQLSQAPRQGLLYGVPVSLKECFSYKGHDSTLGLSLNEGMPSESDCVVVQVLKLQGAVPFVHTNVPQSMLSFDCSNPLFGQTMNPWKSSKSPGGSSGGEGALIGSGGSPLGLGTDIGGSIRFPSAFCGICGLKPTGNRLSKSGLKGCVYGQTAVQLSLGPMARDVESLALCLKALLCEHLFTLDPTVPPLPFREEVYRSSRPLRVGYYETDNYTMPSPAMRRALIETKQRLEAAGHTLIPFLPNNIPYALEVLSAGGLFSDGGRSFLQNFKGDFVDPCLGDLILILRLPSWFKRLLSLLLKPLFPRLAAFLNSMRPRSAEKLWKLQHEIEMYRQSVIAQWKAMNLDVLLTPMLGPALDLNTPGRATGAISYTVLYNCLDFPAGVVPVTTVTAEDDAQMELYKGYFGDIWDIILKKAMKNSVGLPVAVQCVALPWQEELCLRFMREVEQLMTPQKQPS
How it was run: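 Rat FAAH enzyme fraction (125–250 ng final) was reacted with AMCAA substrate across a range of compound concentrations at 37 °C. Buffer: 125 mM Tris-HCl pH 9.0, 1 mM EDTA, 0.4 mM HEPES, 0.2% glycerol, 0.02% Triton X-100, 0.3% fatty acid free BSA. Fluorescence read at ex 355/em 460 nm, scaled to solvent (100%) and zero-time (0%). IC50 determined at a 30 min reaction.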

Mus musculus = assay: Analgesic activity in ICR mouse assessed as inhibition of acetic acid-induced writhing at 10 mg/kg, po pretreated for 60 mins followed by acetic acid-challenge measured for 20 mins relative to control; format: functional
How it was run: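 Mice received compound po at 10 mg/kg as a suspension in 0.5% methylcellulose (10 mL/kg). After 60 min, 0.6% (v/v) acetic acid (10 mL/kg) was given ip. Each mouse was then placed alone in an observation chamber. Treated mice were compared with vehicle-treated mice by Student's t-test.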

[3] = Solubility of the compound in aqueous buffer at pH 6.8 by HPLC analysis; format: physicochemical
How it was run: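 Small volumes of compound DMSO solution were added to aqueous buffer at pH 6.8 and incubated. Precipitate was removed by filtration, and the filtrate concentration was measured by HPLC.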

Brain [4] = assay: AUC in rat brain at 0.03 mg/kg, po by LC/MS/MS analysis; format: ADME, organism-based; parameters: dose 0.03 mg/kg, route oral; conditions: in vivo
How it was run: (§1)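 Rats given single oral doses of 0.03, 0.3 or 3 mg/kg as a suspension in 0.5% methylcellulose. Brain drug levels were measured by LC/MS/MS over time, and AUC is reported in ng h/g. Each value is the mean of n = 3.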

Brain [5] = assay: AUC in rat brain at 0.3 mg/kg, po by LC/MS/MS analysis; format: ADME, organism-based; parameters: dose 0.3 mg/kg, route oral; conditions: in vivo; how it was run: as §1
Brain [6] = assay: AUC in rat brain at 3 mg/kg, po by LC/MS/MS analysis; format: ADME, organism-based; parameters: dose 3 mg/kg, route oral; conditions: in vivo; how it was run: as §1
[7] = target: T3, Fatty-acid amide hydrolase 1 (Homo sapiens) (UniProt O00519); assay: Irreversible inhibition of FAAH (unknown origin) using AMCAA as substrate at 10 nM by fluorescence assay; conditions: TDE = time-dependent effect
T3 sequence (whole entry): T1 sequence (O00519 whole entry)

Rattus norvegicus [8] = assay: Analgesic activity in po dosed Sprague-Dawley rat sciatic nerve injury-induced neuropathic pain model assessed as attenuation of tactile allodynia administered for 7 days measured 2 hrs after treatment; format: functional, organism-based; conditions: in the assay text read “administered 7 days after nerve injury” for “administered for 7 days”
How it was run: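 Seven-week-old male Sprague Dawley rats under pentobarbital had the right common peroneal nerve tightly ligated with 4-0 silk and transected distally; in sham rats the nerve was exposed only. Seven days later, rats got an oral dose of 1, 3 or 10 mg/kg or 0.5% methylcellulose vehicle. Ipsilateral tactile allodynia was scored blinded with von Frey filaments 2 h post-dose. Mean and SE, 8 rats.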

[9] = Ratio of drug level in brain to plasma in rat at 3 mg/kg, po; format: ADME, organism-based; parameters: dose 3 mg/kg, route oral; conditions: read-out: BPR
How it was run: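 Rats were dosed orally at 0.03, 0.3 or 3 mg/kg as a suspension in 0.5% methylcellulose. Compound levels in plasma and brain were quantified by LC/MS/MS. Cmax, Tmax and AUC are means of n = 3.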

Rattus norvegicus [10] = assay: Analgesic activity in po dosed Sprague-Dawley rat complete Freund's adjuvant-induced inflammatory pain model assessed as attenuation of tactile allodynia administered for 5 days measured 4 hrs after treatment; format: functional, organism-based; conditions: in the assay text read “administered 5 days after CFA injection” for “administered for 5 days”
How it was run: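 Six-week-old male Sprague Dawley rats received 150 µL CFA into the plantar surface of the right hind paw; sham rats got liquid paraffin instead. Five days after injection, a single oral dose of 1, 3 or 10 mg/kg was given, with 0.5% methylcellulose as vehicle. Ipsilateral tactile allodynia was scored blinded with von Frey filaments 4 h post-dose. Mean and SE, 8–10 rats.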

| Structure (SMILES) | IC50 [1] | IC50 [2] | solubility [3] | inhibition in vivo at 10 mg/kg (Mus musculus) | other results |
| --- | --- | --- | --- | --- | --- |
| O=C(Nc1cccnn1)N1CCN(c2nccc(-c3cc(F)cc(F)c3)n2)CC1 | 0.08 nM | 0.34 nM | 0.1 µg/mL (≈ 0.252 µM) | 0.9% | – |
| O=C(Nc1cccnn1)N1CCN(c2ccnc(-c3ccc(F)cc3F)n2)CC1 | 23 nM | 34 nM | 52 µg/mL (≈ 131 µM) | – | – |
| O=C(Nc1cccnn1)N1CCN(c2cccc(-c3ccc(F)cc3F)n2)CC1 | 36 nM | 13 nM | – | – | – |
| O=C(Nc1cccnn1)N1CCN(c2nccc(-c3cc(F)ccc3F)n2)CC1 | 0.025 nM | 0.17 nM | < 0.06 µg/mL | 2.2% | – |
| CCCCC/C=C\C/C=C\C/C=C\C/C=C\CCCC(=O)NCCO [ANANDAMIDE] | – | – | – | – | AUC (Brain [4]): 64.3 ng·h/g; AUC (Brain [5]): 232.9 ng·h/g; AUC (Brain [6]): 311.6 ng·h/g |
| O=C(Nc1cccnn1)N1CCN(c2nccc(-c3ccc(F)c(F)c3)n2)CC1 | 0.72 nM | 0.28 nM | 3.1 µg/mL (≈ 7.8 µM) | 34.7% | AUC (Brain [4]): 0 ng·h/g; inhibition [7]: tde; Activity (Rattus norvegicus [8]): Dose-dependent effect; AUC (Brain [5]): 898 ng·h/g; AUC (Brain [6]): 15955 ng·h/g; Kp [9]: 2; Activity (Rattus norvegicus [10]): Dose-dependent effect |
| O=C(Nc1cccnn1)N1CCN(c2nccc(-c3cccc(F)c3F)n2)CC1 | 0.072 nM | 1.2 nM | 0.16 µg/mL (≈ 0.403 µM) | 18.9% | – |
| O=C(Nc1cccnn1)N1CCN(c2nccc(-c3ccc(F)cc3F)n2)CC1 | 1.1 nM | 0.43 nM | 0.85 µg/mL (≈ 2.14 µM) | – | – |

Second part, led by results:

| IC50 [1] | IC50 [2] | solubility [3] | Structure (SMILES) | inhibition in vivo at 10 mg/kg (Mus musculus) | other results |
| --- | --- | --- | --- | --- | --- |
| 140 nM | 74 nM | – | O=C(Nc1cccnn1)N1CCN(c2cncc(-c3ccc(F)cc3F)c2)CC1 | – | – |
| 2.2 nM | 4.3 nM | – | O=C(Nc1cccnn1)N1CCN(c2cc(-c3ccc(F)cc3F)ccn2)CC1 | – | – |
| 1.5 nM | 1.7 nM | – | O=C(Nc1cccnn1)N1CCN(c2cc(-c3ccc(F)cc3F)ncn2)CC1 | – | – |
| 28 nM | 12 nM | – | O=C(Nc1cccnn1)N1CCN(c2ccnc(-c3ccc(F)cc3F)c2)CC1 | – | – |
